# Test results taken from ChEMBL document CHEMBL1221334, “A class of novel carboline intercalators: Their synthesis, in vitro anti-proliferation, in vivo anti-tumor action, and 3D QSAR analysis” (Bioorg Med Chem, 2010).
# pIC50: −log10 of the molar value. Activity calls are given as the source filed them. The rule behind the calls is not given here.
# Test system: HepG2
# Test: Cytotoxicity against human HepG2 cells […] by MTT assay
# Format: functional, cell-based
# Conditions: not given
# How it was run: (§1)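 Cells (1 × 10⁴/ml) in RPMI-1640 were cultured 24 h at 37 °C in 5% CO₂. Medium was then renewed with compound (final 0.1–200 µM) and cells grown a further 48 h. MTT was added for 4 h, residues dissolved in DMSO and absorbance read. I% = (C − T)/C. IC50 is given as mean ± SD, n = 6.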
row,Structure (SMILES),pIC50
1,CC(C)C[C@H](NCCc1nc(C(=O)OCc2ccccc2)cc2c1[nH]c1ccccc12)C(=O)OCc1ccccc1,4.60
2,NC(=O)CC[C@H](NCCc1nc(C(=O)OCc2ccccc2)cc2c1[nH]c1ccccc12)C(=O)OCc1ccccc1,4.44
3,O=C(OCc1ccccc1)c1cc2c([nH]c3ccccc32)c(CCN[C@@H](Cc2ccccc2)C(=O)OCc2ccccc2)n1,< 4.00
4,CC(C)[C@H](NCCc1nc(C(=O)OCc2ccccc2)cc2c1[nH]c1ccccc12)C(=O)OCc1ccccc1,4.53
5,C[C@@H](O)[C@H](NCCc1nc(C(=O)OCc2ccccc2)cc2c1[nH]c1ccccc12)C(=O)OCc1ccccc1,4.59
6,O=C(OCc1ccccc1)c1cc2c([nH]c3ccccc32)c(CCN[C@@H](Cc2c[nH]c3ccccc23)C(=O)OCc2ccccc2)n1,4.22
7,O=C(CNCCc1nc(C(=O)OCc2ccccc2)cc2c1[nH]c1ccccc12)OCc1ccccc1,4.30
8,O=C(OCc1ccccc1)c1cc2c([nH]c3ccccc32)c(CCN2CCC[C@H]2C(=O)OCc2ccccc2)n1,4.77
9,O=C(C[C@H](NCCc1nc(C(=O)OCc2ccccc2)cc2c1[nH]c1ccccc12)C(=O)OCc1ccccc1)OCc1ccccc1,< 4.00

# Test system: HeLa
# Test: Cytotoxicity against human HeLa cells […] by MTT assay
# Format: functional, cell-based
# Conditions: not given
# How it was run: as §1
row,Structure (SMILES),pIC50
1,CC(C)C[C@H](NCCc1nc(C(=O)OCc2ccccc2)cc2c1[nH]c1ccccc12)C(=O)OCc1ccccc1,4.65
2,NC(=O)CC[C@H](NCCc1nc(C(=O)OCc2ccccc2)cc2c1[nH]c1ccccc12)C(=O)OCc1ccccc1,4.15
3,O=C(OCc1ccccc1)c1cc2c([nH]c3ccccc32)c(CCN[C@@H](Cc2ccccc2)C(=O)OCc2ccccc2)n1,< 4.00
4,CC(C)[C@H](NCCc1nc(C(=O)OCc2ccccc2)cc2c1[nH]c1ccccc12)C(=O)OCc1ccccc1,4.59
5,C[C@@H](O)[C@H](NCCc1nc(C(=O)OCc2ccccc2)cc2c1[nH]c1ccccc12)C(=O)OCc1ccccc1,4.82
6,O=C(OCc1ccccc1)c1cc2c([nH]c3ccccc32)c(CCN[C@@H](Cc2c[nH]c3ccccc23)C(=O)OCc2ccccc2)n1,4.23
7,O=C(CNCCc1nc(C(=O)OCc2ccccc2)cc2c1[nH]c1ccccc12)OCc1ccccc1,4.57
8,O=C(OCc1ccccc1)c1cc2c([nH]c3ccccc32)c(CCN2CCC[C@H]2C(=O)OCc2ccccc2)n1,4.59
9,O=C(C[C@H](NCCc1nc(C(=O)OCc2ccccc2)cc2c1[nH]c1ccccc12)C(=O)OCc1ccccc1)OCc1ccccc1,< 4.00

# Test system: Bel-7402
# Test: Cytotoxicity against human Bel7402 cells […] by MTT assay
# Format: functional, cell-based
# Conditions: not given
# How it was run: as §1
row,Structure (SMILES),pIC50
1,CC(C)C[C@H](NCCc1nc(C(=O)OCc2ccccc2)cc2c1[nH]c1ccccc12)C(=O)OCc1ccccc1,4.36
2,NC(=O)CC[C@H](NCCc1nc(C(=O)OCc2ccccc2)cc2c1[nH]c1ccccc12)C(=O)OCc1ccccc1,4.09
3,O=C(OCc1ccccc1)c1cc2c([nH]c3ccccc32)c(CCN[C@@H](Cc2ccccc2)C(=O)OCc2ccccc2)n1,< 4.00
4,CC(C)[C@H](NCCc1nc(C(=O)OCc2ccccc2)cc2c1[nH]c1ccccc12)C(=O)OCc1ccccc1,4.69
5,C[C@@H](O)[C@H](NCCc1nc(C(=O)OCc2ccccc2)cc2c1[nH]c1ccccc12)C(=O)OCc1ccccc1,< 4.00
6,O=C(OCc1ccccc1)c1cc2c([nH]c3ccccc32)c(CCN[C@@H](Cc2c[nH]c3ccccc23)C(=O)OCc2ccccc2)n1,4.41
7,O=C(CNCCc1nc(C(=O)OCc2ccccc2)cc2c1[nH]c1ccccc12)OCc1ccccc1,4.27
8,O=C(OCc1ccccc1)c1cc2c([nH]c3ccccc32)c(CCN2CCC[C@H]2C(=O)OCc2ccccc2)n1,4.28
9,O=C(C[C@H](NCCc1nc(C(=O)OCc2ccccc2)cc2c1[nH]c1ccccc12)C(=O)OCc1ccccc1)OCc1ccccc1,4.22

# Test system: K562
# Test: Cytotoxicity against human K562 cells […] by MTT assay
# Format: functional, cell-based
# Conditions: not given
# How it was run: as §1
row,Structure (SMILES),pIC50
1,CC(C)C[C@H](NCCc1nc(C(=O)OCc2ccccc2)cc2c1[nH]c1ccccc12)C(=O)OCc1ccccc1,4.67
2,NC(=O)CC[C@H](NCCc1nc(C(=O)OCc2ccccc2)cc2c1[nH]c1ccccc12)C(=O)OCc1ccccc1,< 4.00
3,O=C(OCc1ccccc1)c1cc2c([nH]c3ccccc32)c(CCN[C@@H](Cc2ccccc2)C(=O)OCc2ccccc2)n1,< 4.00
4,CC(C)[C@H](NCCc1nc(C(=O)OCc2ccccc2)cc2c1[nH]c1ccccc12)C(=O)OCc1ccccc1,4.68
5,C[C@@H](O)[C@H](NCCc1nc(C(=O)OCc2ccccc2)cc2c1[nH]c1ccccc12)C(=O)OCc1ccccc1,4.42
6,O=C(OCc1ccccc1)c1cc2c([nH]c3ccccc32)c(CCN[C@@H](Cc2c[nH]c3ccccc23)C(=O)OCc2ccccc2)n1,4.83
7,O=C(CNCCc1nc(C(=O)OCc2ccccc2)cc2c1[nH]c1ccccc12)OCc1ccccc1,4.33
8,O=C(OCc1ccccc1)c1cc2c([nH]c3ccccc32)c(CCN2CCC[C@H]2C(=O)OCc2ccccc2)n1,4.70
9,O=C(C[C@H](NCCc1nc(C(=O)OCc2ccccc2)cc2c1[nH]c1ccccc12)C(=O)OCc1ccccc1)OCc1ccccc1,< 4.00

# Test system: B16
# Test: Cytotoxicity against mouse B16 cells […] by MTT assay
# Format: functional, cell-based
# Conditions: not given
row,Structure (SMILES),pIC50
1,CC(C)C[C@H](NCCc1nc(C(=O)OCc2ccccc2)cc2c1[nH]c1ccccc12)C(=O)OCc1ccccc1,4.30
2,NC(=O)CC[C@H](NCCc1nc(C(=O)OCc2ccccc2)cc2c1[nH]c1ccccc12)C(=O)OCc1ccccc1,4.37
3,O=C(OCc1ccccc1)c1cc2c([nH]c3ccccc32)c(CCN[C@@H](Cc2ccccc2)C(=O)OCc2ccccc2)n1,4.55
4,CC(C)[C@H](NCCc1nc(C(=O)OCc2ccccc2)cc2c1[nH]c1ccccc12)C(=O)OCc1ccccc1,4.54
5,C[C@@H](O)[C@H](NCCc1nc(C(=O)OCc2ccccc2)cc2c1[nH]c1ccccc12)C(=O)OCc1ccccc1,4.42
6,O=C(OCc1ccccc1)c1cc2c([nH]c3ccccc32)c(CCN[C@@H](Cc2c[nH]c3ccccc23)C(=O)OCc2ccccc2)n1,4.68
7,O=C(CNCCc1nc(C(=O)OCc2ccccc2)cc2c1[nH]c1ccccc12)OCc1ccccc1,4.12
8,O=C(OCc1ccccc1)c1cc2c([nH]c3ccccc32)c(CCN2CCC[C@H]2C(=O)OCc2ccccc2)n1,4.14
9,O=C(C[C@H](NCCc1nc(C(=O)OCc2ccccc2)cc2c1[nH]c1ccccc12)C(=O)OCc1ccccc1)OCc1ccccc1,4.95

# Test system: CCRF S-180
# Test: Antitumor activity against mouse S180 cells transplanted in ICR mouse assessed as inhibition of tumor weight at 8.9 umol/kg, ip
# Format: functional
# Conditions: CCRF S-180, ip
# How it was run: (§2)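 S180 ascites cells, serially passaged weekly in mice, were implanted subcutaneously (1 × 10⁷ viable cells in NS) in the right axilla of male ICR mice aged 10–12 weeks. After 24 h, mice were randomized (10/group) and dosed ip daily with 8.9 µmol/kg in 0.2 ml NS for 7 days. Tumours were weighed 24 h after the last dose. Inhibition = [1 − Tw/Cw] × 100.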
row,Structure (SMILES),inhibition in vivo at 8.9 µmol/kg [%]
1,CC(C)C[C@H](NCCc1nc(C(=O)OCc2ccccc2)cc2c1[nH]c1ccccc12)C(=O)OCc1ccccc1,50.9
2,NC(=O)CC[C@H](NCCc1nc(C(=O)OCc2ccccc2)cc2c1[nH]c1ccccc12)C(=O)OCc1ccccc1,-5.3
3,O=C(OCc1ccccc1)c1cc2c([nH]c3ccccc32)c(CCN[C@@H](Cc2ccccc2)C(=O)OCc2ccccc2)n1,6.6
4,CC(C)[C@H](NCCc1nc(C(=O)OCc2ccccc2)cc2c1[nH]c1ccccc12)C(=O)OCc1ccccc1,34
5,C[C@@H](O)[C@H](NCCc1nc(C(=O)OCc2ccccc2)cc2c1[nH]c1ccccc12)C(=O)OCc1ccccc1,34.8
6,O=C(OCc1ccccc1)c1cc2c([nH]c3ccccc32)c(CCN[C@@H](Cc2c[nH]c3ccccc23)C(=O)OCc2ccccc2)n1,22.2
7,O=C(CNCCc1nc(C(=O)OCc2ccccc2)cc2c1[nH]c1ccccc12)OCc1ccccc1,3.5
8,O=C(OCc1ccccc1)c1cc2c([nH]c3ccccc32)c(CCN2CCC[C@H]2C(=O)OCc2ccccc2)n1,7.1
9,O=C(C[C@H](NCCc1nc(C(=O)OCc2ccccc2)cc2c1[nH]c1ccccc12)C(=O)OCc1ccccc1)OCc1ccccc1,56.1

# Test system: CCRF S-180
# Test: Antitumor activity against mouse S180 cells transplanted in ICR mouse assessed as inhibition of tumor weight at 89 umol/kg, ip
# Format: functional
# Conditions: CCRF S-180, ip
row,Structure (SMILES),inhibition in vivo at 89 µmol/kg [%]
1,O=C(C[C@H](NCCc1nc(C(=O)OCc2ccccc2)cc2c1[nH]c1ccccc12)C(=O)OCc1ccccc1)OCc1ccccc1,73.5

# Test system: CCRF S-180
# Test: Antitumor activity against mouse S180 cells transplanted in ICR mouse assessed as inhibition of tumor weight at 0.89 umol/kg, ip
# Format: functional
# Conditions: CCRF S-180, ip
row,Structure (SMILES),inhibition in vivo at 0.89 µmol/kg [%]
1,O=C(C[C@H](NCCc1nc(C(=O)OCc2ccccc2)cc2c1[nH]c1ccccc12)C(=O)OCc1ccccc1)OCc1ccccc1,40.6

# Test system: CCRF S-180
# Test: Antitumor activity against mouse S180 cells transplanted in ICR mouse assessed as inhibition of tumor weight
# Format: functional, cell-based
# Conditions: not given
# How it was run: as §2
row,Structure (SMILES),Activity
1,O=C(C[C@H](NCCc1nc(C(=O)OCc2ccccc2)cc2c1[nH]c1ccccc12)C(=O)OCc1ccccc1)OCc1ccccc1,Dose-dependent effect

# Test system: Calf thymus DNA
# Test: Binding affinity to calf thymus DNA assessed as induction of hypochromatic effect by spectrophotometry
# Format: nucleic-acid assay
# Conditions: Bos taurus
# How it was run: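 UV absorption spectra (220–400 nm) were recorded in PBS for CT DNA (final 240 µM), alone and with test compound at final concentrations of 27, 54, 81 and 108 µM. Hypochromicity and wavelength shift were assessed.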
row,Activity [%],Structure (SMILES)
1,53,CC(C)C[C@H](NCCc1nc(C(=O)OCc2ccccc2)cc2c1[nH]c1ccccc12)C(=O)OCc1ccccc1

# Test system: Calf thymus DNA
# Test: Binding affinity to calf thymus DNA assessed as decrease in fluorescence intensity at 8 to 72 uM by fluorescence spectroscopy
# Format: nucleic-acid assay
# Conditions: Bos taurus
row,Activity,Structure (SMILES)
1,Active,CC(C)C[C@H](NCCc1nc(C(=O)OCc2ccccc2)cc2c1[nH]c1ccccc12)C(=O)OCc1ccccc1

# Test system: Calf thymus DNA
# Test: Binding affinity to calf thymus DNA assessed as increase in viscosity
# Format: nucleic-acid assay
# Conditions: Bos taurus
# How it was run: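 An Ostwald viscometer was held at 28 °C in phosphate buffer, with compound/DNA ratios of 0–0.36. Flow times were taken after 5 min of thermal equilibration. η = (t − t₀)/t₀, and data were plotted as (η/η₀)^1/3 versus binding ratio.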
row,Activity,Structure (SMILES)
1,Dose-dependent effect,CC(C)C[C@H](NCCc1nc(C(=O)OCc2ccccc2)cc2c1[nH]c1ccccc12)C(=O)OCc1ccccc1

# Test system: Calf thymus DNA
# Test: Binding affinity to calf thymus DNA assessed as change in melting temperature
# Format: nucleic-acid assay
# Conditions: Bos taurus
# How it was run: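 Thermal denaturation used CT DNA (100 µM) with test compound (18 µM) in PBS, pH 7.4, at a compound/DNA ratio of 0.18. Temperature was raised at 1 °C/min while absorbance at 260 nm was monitored.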
row,Tm [°C],Structure (SMILES)
1,13.8,CC(C)C[C@H](NCCc1nc(C(=O)OCc2ccccc2)cc2c1[nH]c1ccccc12)C(=O)OCc1ccccc1
